Consider three molecules from ChEMBL document CHEMBL3616441, “Discovery of a Selective and CNS Penetrant Negative Allosteric Modulator of Metabotropic Glutamate Receptor Subtype 3 with Antidepressant and Anxiolytic Activity in Rodents” (J Med Chem, 2015).

Series [1] concerns the target Metabotropic glutamate receptor 3 (Rattus norvegicus) (UniProt P31422). The experiment in a line: Negative allosteric modulation of rat mGlu3 receptor assessed as amplitude response at 30 uM relative to glutamate. Put shortly:
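Calcium mobilization in cell line stably expressing rat mGlu3 with promiscuous Gα15; fluorescence read-out; amplitude of glutamate response with 30 μM test compound expressed as percentage of maximal response (100 μM glutamate); average of n = 3.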

Series [2] is described as follows: Half life in rat at 0.2 mg/kg, iv administered as cassette dose. Conditions: in vivo. The series is classed as ADME, organism-based.
In series [3] the target is Metabotropic glutamate receptor 5 (Rattus norvegicus, UniProt P31424). The experiment in a line: Modulation of rat mGlu5 receptor assessed as calcium mobilization by cell based fluorescence assay. The series is classed as functional. Put shortly:
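Calcium mobilization assay with fluorescence read-out in cells expressing mGlu5; full concentration-response curves; % Glu Max is the amplitude of response with 30 μM test compound as a percentage of the maximal response to 100 μM glutamate; values averaged over n-3.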
On the technique in general: A change in cytosolic calcium serves as a functional read-out for many receptors and channels.

Series [4] addresses Metabotropic glutamate receptor 5 (Rattus norvegicus) (UniProt P31424). The experiment in a line: Positive allosteric modulation of rat mGlu5 receptor assessed as calcium mobilization by cell based fluorescence assay. It counts as functional.
Series [5] shares this target. The experiment in a line: Modulation of rat mGlu5 receptor assessed as assessed as calcium mobilization at 30 uM by cell based fluorescence assay. The series is classed as functional.
Series [6] is described as follows: Volume of distribution at steady state in rat at 0.2 mg/kg, iv administered as cassette dose. It counts as ADME, organism-based. Conditions: in vivo, read-out: Vdss.
Series [7] deals with Metabotropic glutamate receptor 3 (Rattus norvegicus, UniProt P31422). The experiment in a line: Negative allosteric modulation of rat mGlu3 receptor assessed as calcium mobilization by cell based fluorescence assay. It counts as functional. The gist of the method:
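Cell line stably expressing rat mGlu3 with the promiscuous G-protein Gα15. Calcium mobilization with fluorescence read-out, inhibition of the glutamate response. Full concentration-response curves, top concentration 30 μM. % Glu Max is the response with 30 μM test compound as a percentage of the maximal response to 100 μM glutamate. Values averaged over n-3.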

Series [8] concerns Plasma. The experiment in a line: Fraction unbound in rat plasma. It counts as ADME, cell-free.
The subject of series [9] is Brain. The experiment in a line: Fraction unbound in rat brain. The series is classed as ADME, tissue-based.
Series [10] in a line: Plasma clearance in rat at 0.2 mg/kg, iv administered as cassette dose. It counts as ADME, organism-based.
Series [11] concerns the target 5-hydroxytryptamine receptor 2B (Homo sapiens) (UniProt P41595). The experiment in a line: Agonist activity at 5HT2B receptor (unknown origin) up to 10 uM.
In series [12] the test system is Plasma. The experiment in a line: Fraction unbound in mouse plasma. The series is classed as ADME, cell-free.
Series [13] can be described thus: Plasma clearance in rat at 1 mg/kg, iv and 3 mg/kg, po. It counts as ADME, organism-based. The gist of the method:
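Rat PK, n = 2 each route. IV: 1.0 mg/kg as solution in 10% EtOH, 50% PEG 400, 40% saline (1 mg/mL). Oral: 3.0 mg/kg as fine microsuspension in 0.1% Tween 80 and 0.5% methyl cellulose in H2O (0.3 mg/mL). Plasma clearance and bioavailability derived from plasma levels.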

A short description of series [14]: AUC (0 to infinity) in mouse at 10 mg/kg, ip. It counts as ADME, organism-based. Set-up: dose 10 mg/kg, time infinity, route intraperitoneal. Conditions: in vivo.
For series [15], the target named is 5-hydroxytryptamine receptor 2B (Homo sapiens) (UniProt P41595). The experiment in a line: Binding affinity to 5HT2B receptor (unknown origin) at 10 uM by radioligand binding assay.
Chain of 5-hydroxytryptamine receptor 2B (Homo sapiens) (P41595 whole entry): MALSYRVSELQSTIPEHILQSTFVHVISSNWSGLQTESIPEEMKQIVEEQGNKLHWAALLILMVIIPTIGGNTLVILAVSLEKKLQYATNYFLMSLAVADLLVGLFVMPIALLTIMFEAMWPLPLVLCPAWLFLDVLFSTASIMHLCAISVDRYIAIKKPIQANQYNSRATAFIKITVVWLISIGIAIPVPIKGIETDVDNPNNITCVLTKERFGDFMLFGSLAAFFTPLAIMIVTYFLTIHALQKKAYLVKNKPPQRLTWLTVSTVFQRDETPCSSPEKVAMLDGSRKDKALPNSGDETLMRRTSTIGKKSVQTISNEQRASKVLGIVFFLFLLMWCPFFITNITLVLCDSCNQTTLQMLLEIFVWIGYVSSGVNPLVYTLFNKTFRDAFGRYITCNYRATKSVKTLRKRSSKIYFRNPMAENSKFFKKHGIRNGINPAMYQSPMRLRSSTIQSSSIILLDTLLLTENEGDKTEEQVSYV
Series [16] concerns Mus musculus. The experiment in a line: Anxiolytic activity in CD1 mouse assessed as inhibition of marble burying behavior at 56.6 mg/kg, ip after 30 mins. It counts as functional, organism-based.
Series [17] in a line: in vivo. The conditions noted are these: rat, ip, 10 mg/kg.
Series [18] has as its system Brain. The experiment in a line: Fraction unbound in mouse brain. It counts as ADME, tissue-based.
In a further series the target is Cytochrome P450 2C9 (Homo sapiens, UniProt P11712). The experiment in a line: Inhibition of CYP2C9 in human liver microsomes by cocktail assay. It counts as ADME. Put shortly: (§1)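 Human liver microsome cocktail incubation with probe substrates for four P450s; inhibition of each isoform measured.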
Chain of Cytochrome P450 2C9 (P11712 whole entry, canonical isoform): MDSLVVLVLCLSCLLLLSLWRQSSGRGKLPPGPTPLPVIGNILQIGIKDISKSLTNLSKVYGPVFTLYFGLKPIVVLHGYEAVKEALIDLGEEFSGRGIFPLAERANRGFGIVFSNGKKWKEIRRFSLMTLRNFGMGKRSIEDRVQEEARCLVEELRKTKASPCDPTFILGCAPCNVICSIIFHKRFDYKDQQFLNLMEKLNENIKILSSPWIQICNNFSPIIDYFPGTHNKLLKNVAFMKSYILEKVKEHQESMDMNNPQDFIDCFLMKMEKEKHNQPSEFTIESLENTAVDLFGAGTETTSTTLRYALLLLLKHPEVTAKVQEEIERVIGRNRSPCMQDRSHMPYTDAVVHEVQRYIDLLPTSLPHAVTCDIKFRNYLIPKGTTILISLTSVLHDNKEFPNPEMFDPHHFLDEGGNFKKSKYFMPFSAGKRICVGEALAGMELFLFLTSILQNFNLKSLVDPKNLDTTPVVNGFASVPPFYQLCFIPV
In general terms: Liver microsomes are a subcellular fraction often used to study metabolism.

The nature of series [19]: AUC (0 to infinity) in rat at 10 mg/kg, ip. The conditions noted are these: in vivo. It counts as ADME, organism-based. Set-up: dose 10 mg/kg, time infinity, route intraperitoneal.
The target of series [20] is Metabotropic glutamate receptor 2 (Rattus norvegicus) (UniProt P31421). The experiment in a line: Negative allosteric modulation of rat mGlu2 receptor assessed as calcium mobilization at 30 uM by cell based fluorescence assay. It counts as functional. The gist of the method:
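Rat mGlu2 calcium mobilization assay with fluorescence read-out; full concentration-response curve analysis up to 30 μM top concentration.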

Series [21] can be described thus: in vivo. The conditions noted are these: mouse, ip, 10 mg/kg.
Series [22] is described as follows: Plasma concentration in mouse at 10 mg/kg, ip after 30 mins. The series is classed as ADME, organism-based. Put shortly: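 Single time-point tissue distribution in mice. Dosed IP as a fine microsuspension in 0.1% Tween 80 and 0.5% methyl cellulose in H2O (1 mg/mL). Plasma and brain were sampled 30 min post dose, n = 3.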
In another series the target is Cytochrome P450 3A4 (Homo sapiens, UniProt P08684). The experiment in a line: Inhibition of CYP3A4 in human liver microsomes by cocktail assay. It counts as ADME. The gist of the method: as §1
Series [23] concerns MDCK. The experiment in a line: Apparent permeability from basolateral to apical side in MDCK cells expressing human MDR1 gene. The series is classed as ADME, cell-based, Canis lupus familiaris. The conditions noted are these: dog. Put shortly: (§2)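 Permeability and P-gp efflux measured in MDCK cells transfected with human MDR1 gene.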
Series [24] in a line: Cmax in mouse at 10 mg/kg, ip. It counts as ADME, organism-based. Further details: dose 10 mg/kg, route intraperitoneal. The conditions noted are these: in vivo.
A short description of series [25]: Oral bioavailability in rat at 3 mg/kg. It counts as ADME, organism-based. Conditions: in vivo.
Series [26] is described as follows: Volume of distribution at steady state in rat at 1 mg/kg, iv and 3 mg/kg, po. The conditions noted are these: in vivo, read-out: Vdss. The series is classed as ADME, organism-based. Put shortly: (§3)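 Rat IV PK, n = 2, 1.0 mg/kg as solution in 10% EtOH, 50% PEG 400, 40% saline (1 mg/mL); oral arm 3.0 mg/kg as fine microsuspension in 0.1% Tween 80 and 0.5% methyl cellulose in H2O (0.3 mg/mL).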

The next series addresses T1, Cytochrome P450 1A2 (Homo sapiens, UniProt P05177).
T1 sequence (P05177 whole entry): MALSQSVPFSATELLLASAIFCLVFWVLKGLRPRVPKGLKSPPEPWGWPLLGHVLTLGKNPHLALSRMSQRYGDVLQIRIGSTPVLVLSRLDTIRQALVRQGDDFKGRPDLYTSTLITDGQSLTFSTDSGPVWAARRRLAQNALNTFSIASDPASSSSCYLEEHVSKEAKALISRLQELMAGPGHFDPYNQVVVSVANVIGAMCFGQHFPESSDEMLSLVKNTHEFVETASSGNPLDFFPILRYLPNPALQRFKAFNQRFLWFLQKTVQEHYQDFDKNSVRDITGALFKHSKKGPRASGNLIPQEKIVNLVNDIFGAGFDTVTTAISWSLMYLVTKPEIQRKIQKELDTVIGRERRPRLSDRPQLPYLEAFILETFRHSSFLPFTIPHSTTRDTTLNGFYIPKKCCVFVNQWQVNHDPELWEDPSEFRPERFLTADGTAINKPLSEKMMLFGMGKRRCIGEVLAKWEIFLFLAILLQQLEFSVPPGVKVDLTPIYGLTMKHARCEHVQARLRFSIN
The experiment in a line: Inhibition of CYP1A2 in human liver microsomes by cocktail assay. The series is classed as ADME.

The test system of series [27] is MDCK. The experiment in a line: Apparent permeability from apical to basolateral side in MDCK cells expressing human MDR1 gene. It counts as ADME, cell-based, Canis lupus familiaris. Conditions: dog. Put shortly:
as §2

For a further series, the target named is Cytochrome P450 2D6 (Homo sapiens, UniProt P10635). The experiment in a line: Inhibition of CYP2D6 in human liver microsomes by cocktail assay. It counts as ADME. The gist of the method:
as §1

Series [28] has as its system Rattus norvegicus. The experiment in a line: Antidepressant activity in Sprague-Dawley rat assessed as reduction of immobility time at 56.6 mg/kg, ip measured up to 6 mins by forced swim test. It counts as functional, organism-based.
Series [29] has as its system Rattus norvegicus. The experiment in a line: Half life in rat at 1 mg/kg, iv and 3 mg/kg, po. The series is classed as ADME, organism-based. Conditions: in vivo. The gist of the method: as §3
In series [30] the target is 5-hydroxytryptamine receptor 2B (Homo sapiens) (UniProt P41595). The experiment in a line: Antagonist activity at 5HT2B receptor (unknown origin) up to 10 uM.
Series [31] can be described thus: Cmax in rat at 10 mg/kg, ip. It counts as ADME, organism-based. Further details: dose 10 mg/kg, route intraperitoneal. The conditions noted are these: in vivo.
The subject of series [32] is Mus musculus. The experiment in a line: Anxiolytic activity in ip dosed CD1 mouse assessed as inhibition of marble burying behavior after 30 mins. It counts as functional, organism-based.

Calls of active or inactive are those of the source. The calls are words filed in the database; no cut-off is given here. Bounds are passed on as bounds.

Chain of Metabotropic glutamate receptor 5 (Rattus norvegicus) (P31424 21-1203 limits assumed): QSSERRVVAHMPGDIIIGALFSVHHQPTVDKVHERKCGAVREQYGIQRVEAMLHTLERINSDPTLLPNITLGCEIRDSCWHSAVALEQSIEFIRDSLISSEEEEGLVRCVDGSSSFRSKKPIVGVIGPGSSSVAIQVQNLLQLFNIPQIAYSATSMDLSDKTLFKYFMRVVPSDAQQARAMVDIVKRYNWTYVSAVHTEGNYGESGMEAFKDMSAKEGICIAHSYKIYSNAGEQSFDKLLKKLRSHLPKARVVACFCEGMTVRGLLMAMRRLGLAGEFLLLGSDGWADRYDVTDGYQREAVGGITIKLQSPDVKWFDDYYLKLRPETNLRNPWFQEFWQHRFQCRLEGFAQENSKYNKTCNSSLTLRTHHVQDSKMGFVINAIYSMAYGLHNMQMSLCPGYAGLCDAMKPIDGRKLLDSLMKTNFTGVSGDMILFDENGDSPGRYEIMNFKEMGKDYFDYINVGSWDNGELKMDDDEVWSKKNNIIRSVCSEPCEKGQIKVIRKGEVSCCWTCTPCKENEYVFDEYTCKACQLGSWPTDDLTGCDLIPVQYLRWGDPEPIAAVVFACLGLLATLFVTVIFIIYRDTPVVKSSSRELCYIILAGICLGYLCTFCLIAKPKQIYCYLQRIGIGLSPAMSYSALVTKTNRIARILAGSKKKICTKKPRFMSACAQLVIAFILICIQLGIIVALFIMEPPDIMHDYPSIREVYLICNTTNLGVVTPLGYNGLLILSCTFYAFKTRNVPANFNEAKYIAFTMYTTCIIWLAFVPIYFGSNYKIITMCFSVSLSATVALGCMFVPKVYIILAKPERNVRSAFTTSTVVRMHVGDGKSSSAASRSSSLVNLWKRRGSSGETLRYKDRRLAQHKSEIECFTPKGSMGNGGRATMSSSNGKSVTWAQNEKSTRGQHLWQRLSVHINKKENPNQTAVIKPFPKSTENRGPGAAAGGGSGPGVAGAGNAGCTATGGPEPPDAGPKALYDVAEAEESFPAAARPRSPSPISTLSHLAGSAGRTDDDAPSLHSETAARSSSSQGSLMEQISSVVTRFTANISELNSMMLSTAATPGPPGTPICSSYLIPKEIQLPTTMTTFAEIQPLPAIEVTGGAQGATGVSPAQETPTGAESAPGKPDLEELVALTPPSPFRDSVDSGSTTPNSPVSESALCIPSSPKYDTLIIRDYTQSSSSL
Chain of Metabotropic glutamate receptor 3 (P31422 whole entry): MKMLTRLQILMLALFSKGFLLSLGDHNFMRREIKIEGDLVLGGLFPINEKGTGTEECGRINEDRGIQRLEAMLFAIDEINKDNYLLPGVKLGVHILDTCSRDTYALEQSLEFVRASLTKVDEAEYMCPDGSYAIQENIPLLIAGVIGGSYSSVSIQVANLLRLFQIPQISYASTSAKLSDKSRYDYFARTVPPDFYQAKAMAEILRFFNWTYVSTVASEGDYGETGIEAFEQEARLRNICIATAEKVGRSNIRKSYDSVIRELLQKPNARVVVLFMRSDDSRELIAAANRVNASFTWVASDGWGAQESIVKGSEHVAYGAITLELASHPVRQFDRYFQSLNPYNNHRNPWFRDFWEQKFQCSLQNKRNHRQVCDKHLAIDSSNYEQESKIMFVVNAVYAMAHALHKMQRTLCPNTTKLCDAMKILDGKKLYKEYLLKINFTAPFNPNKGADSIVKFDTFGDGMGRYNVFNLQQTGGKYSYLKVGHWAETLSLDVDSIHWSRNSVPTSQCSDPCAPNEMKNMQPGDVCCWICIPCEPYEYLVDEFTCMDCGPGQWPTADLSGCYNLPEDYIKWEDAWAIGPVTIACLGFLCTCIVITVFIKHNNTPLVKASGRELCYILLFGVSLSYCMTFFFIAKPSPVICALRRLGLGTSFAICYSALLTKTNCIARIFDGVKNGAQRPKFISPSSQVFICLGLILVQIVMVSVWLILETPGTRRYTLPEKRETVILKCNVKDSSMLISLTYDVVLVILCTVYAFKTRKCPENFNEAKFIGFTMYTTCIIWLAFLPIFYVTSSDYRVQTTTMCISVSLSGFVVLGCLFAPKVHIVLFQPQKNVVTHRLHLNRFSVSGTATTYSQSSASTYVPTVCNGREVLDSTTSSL
Chain of Metabotropic glutamate receptor 5 (P31424 whole entry): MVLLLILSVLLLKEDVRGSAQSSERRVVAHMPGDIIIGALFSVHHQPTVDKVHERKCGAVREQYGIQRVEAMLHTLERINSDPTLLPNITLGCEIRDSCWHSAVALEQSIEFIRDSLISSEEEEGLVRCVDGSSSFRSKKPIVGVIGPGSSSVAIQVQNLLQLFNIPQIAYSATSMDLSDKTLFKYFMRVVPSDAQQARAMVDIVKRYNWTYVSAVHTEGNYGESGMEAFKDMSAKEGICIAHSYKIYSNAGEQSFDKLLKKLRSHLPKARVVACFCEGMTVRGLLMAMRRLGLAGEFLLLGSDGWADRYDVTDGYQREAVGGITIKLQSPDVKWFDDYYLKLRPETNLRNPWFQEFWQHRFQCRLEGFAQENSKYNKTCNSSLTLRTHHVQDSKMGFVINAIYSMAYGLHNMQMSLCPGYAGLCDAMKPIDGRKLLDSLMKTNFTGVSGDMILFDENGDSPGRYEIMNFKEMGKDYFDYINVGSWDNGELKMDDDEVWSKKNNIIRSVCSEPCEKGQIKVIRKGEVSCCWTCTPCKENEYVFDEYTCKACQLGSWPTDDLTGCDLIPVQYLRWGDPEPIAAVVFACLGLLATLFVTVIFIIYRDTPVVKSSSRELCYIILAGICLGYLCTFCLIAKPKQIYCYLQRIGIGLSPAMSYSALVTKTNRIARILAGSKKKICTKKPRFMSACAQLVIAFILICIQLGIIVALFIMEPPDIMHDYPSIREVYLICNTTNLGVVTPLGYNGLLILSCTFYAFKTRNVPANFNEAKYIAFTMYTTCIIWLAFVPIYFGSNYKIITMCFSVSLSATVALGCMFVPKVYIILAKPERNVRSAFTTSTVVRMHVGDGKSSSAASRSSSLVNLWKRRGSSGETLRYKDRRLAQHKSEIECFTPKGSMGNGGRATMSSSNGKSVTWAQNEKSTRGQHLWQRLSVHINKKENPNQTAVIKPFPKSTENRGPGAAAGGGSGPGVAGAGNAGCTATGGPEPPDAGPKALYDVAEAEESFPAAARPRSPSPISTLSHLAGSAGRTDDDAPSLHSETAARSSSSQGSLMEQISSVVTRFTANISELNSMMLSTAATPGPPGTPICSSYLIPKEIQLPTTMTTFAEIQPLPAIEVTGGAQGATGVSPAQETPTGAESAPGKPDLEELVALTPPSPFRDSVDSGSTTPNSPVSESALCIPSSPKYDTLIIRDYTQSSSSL
Chain of Metabotropic glutamate receptor 3 (Rattus norvegicus) (P31422 23-879 limits assumed): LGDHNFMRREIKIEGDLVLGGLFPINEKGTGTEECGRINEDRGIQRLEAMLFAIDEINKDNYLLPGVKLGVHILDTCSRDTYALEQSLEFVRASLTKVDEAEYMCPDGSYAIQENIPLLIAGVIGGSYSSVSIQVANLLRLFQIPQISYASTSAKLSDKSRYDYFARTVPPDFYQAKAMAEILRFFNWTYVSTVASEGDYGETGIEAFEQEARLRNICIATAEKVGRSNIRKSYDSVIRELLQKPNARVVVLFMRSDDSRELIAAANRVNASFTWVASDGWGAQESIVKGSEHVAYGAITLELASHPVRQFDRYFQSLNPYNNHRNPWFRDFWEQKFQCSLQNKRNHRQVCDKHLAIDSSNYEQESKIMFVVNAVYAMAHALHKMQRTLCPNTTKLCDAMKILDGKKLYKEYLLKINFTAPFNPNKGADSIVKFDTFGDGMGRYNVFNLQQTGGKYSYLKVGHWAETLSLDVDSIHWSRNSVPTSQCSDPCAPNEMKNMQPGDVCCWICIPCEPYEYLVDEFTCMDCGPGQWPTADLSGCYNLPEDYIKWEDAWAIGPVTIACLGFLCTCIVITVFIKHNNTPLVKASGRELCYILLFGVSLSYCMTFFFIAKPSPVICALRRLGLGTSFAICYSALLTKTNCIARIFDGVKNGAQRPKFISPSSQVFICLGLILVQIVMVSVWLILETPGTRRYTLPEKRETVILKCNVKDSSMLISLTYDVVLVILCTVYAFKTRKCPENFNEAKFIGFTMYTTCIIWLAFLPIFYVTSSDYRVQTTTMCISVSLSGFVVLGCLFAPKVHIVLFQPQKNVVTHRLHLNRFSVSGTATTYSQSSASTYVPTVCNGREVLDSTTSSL

The half-life is how long it takes for the measured level to halve. A low value points to rapid decline. Broadly, the EC50 is the concentration needed to bring the measured effect to its halfway point. As usually defined, the IC50 is the point on the concentration scale where inhibition reaches its midpoint. For the molecule `C[C@@H]1CN(c2cc(F)cc(C#N)c2)C(=O)c2cc(COc3ccc(Cl)cn3)nn21`, the Activity in series [1] worked out at 1.92%; in series [5], 28%. Also, the half-life in series [2] worked out at 194 min. Further, the EC50 in series [3] is 1.04 µM. In series [4], the result was Active. Besides, the Vd in [6] turned out to be 2.2 L/kg. The half-maximal inhibitory concentration (IC50) in [7] worked out at 0.315 µM. For the same molecule, the values for the Fu with Plasma [8] and in the series with Brain [9] were 0.045 and 0.032, respectively. This molecule gave a clearance in series [10] of 13 mL/min/kg.
For orientation: AUC(0-inf) means the area under the concentration-time curve extrapolated to infinity. Read a low AUC(0-inf) as low exposure. In general, inhibition refers to the share of the control response that was lost under treatment. What is called Tmax is the time from dosing to the highest level. Broadly, the Papp is a coefficient for how fast a substance crosses the barrier. In general, Cmax refers to the peak of the concentration-time curve. Usually bioavailability stands for the share of a dose that reaches the circulation, judged against a reference dose that is usually intravenous. A higher bioavailability goes with much systemic uptake. Consider `C[C@@H]1CN(c2cccnc2F)C(=O)c2cc(COc3ccc(Cl)cn3)nn21`, for which the outcome in series [11] and in [20] was inactive. Further, the Fu in the series with Plasma [12] is 0.163; with Brain [18] it was 0.035; in the series with Plasma [8], 0.083; with Brain [9], 0.052. Also, the clearance in [13] is 30 mL/min/kg; in [10] it was 37 mL/min/kg. Moreover, the total exposure AUC(0-inf) in [14] amounted to 7.26 µM·h; in series [19], 11.5 µM·h. The values for the inhibition (in series [15]; with Mus musculus [32]) were 65% and “Dose-dependent effect”, respectively. In addition, the Activity in [1] amounted to 1.71%. Also, in the series on Mus musculus [16], the inhibition entry is “Active”. Further, the half-life in [2] was determined as 42 min. Further, the EC50 in series [3] was greater than 30 µM. In addition, the Tmax in the series “in vivo [17]” was 12.3 min; in “in vivo [21]” it was 30 min. Further, the concentration for half-maximal inhibition (IC50) was 25.6 µM against Cytochrome P450 2C9; 0.392 µM in [7]; greater than 30 µM on Cytochrome P450 3A4; greater than 30 µM on Cytochrome P450 1A2; greater than 30 µM against Cytochrome P450 2D6. Further, the Vd in series [6] was 1.6 L/kg; in [26], 1.4 L/kg. The concentration at 0.5 h in series [22] stood at 2.29 µM. In addition, the Papp in the series on MDCK [23] amounted to 49.9 ×10⁻⁶ cm/s; with MDCK [27] it was 45 ×10⁻⁶ cm/s. The results for the Cmax in series [24] and in [31] were 4.48 µM and 4.57 µM, respectively. The molecule further showed a bioavailability in [25] of 60%. Besides, the outcome (with Rattus norvegicus [28]; in series [30]) was Active. This molecule showed a t1/2 in the series on Rattus norvegicus [29] of 49 min.
As to `C[C@@H]1CN(c2ccc(F)cc2)C(=O)c2cc(COc3ccccn3)nn21`, the outcome in series [20] was inactive.
